# Screening results as filed in PubChem.
# HNF4A DNA FP: change in binding of human HNF4 alpha to DNA; P41235; activity change, % at 10 µM; AID 1224865; 0.3% of 360,000 active; HNF4a-FITC DNA binding, fluorescence polarization, 1 h; in the data active = activity change above about 30%, passing the limit was not always enough
# Rpn11 block: inhibitors of human proteasome Rpn11; O00487; human 26S proteasome, Ub4-pepOG fluorescence polarization; 20S core pre-blocked with epoxomicin; inhibition, % at 20 µM; 0.59% of 360,000 active;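 active = inhibition at 20 µM, scaled to each plate's controls, above about 33%, limit read from the data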
# Target sequence (O00487 whole entry, looked up): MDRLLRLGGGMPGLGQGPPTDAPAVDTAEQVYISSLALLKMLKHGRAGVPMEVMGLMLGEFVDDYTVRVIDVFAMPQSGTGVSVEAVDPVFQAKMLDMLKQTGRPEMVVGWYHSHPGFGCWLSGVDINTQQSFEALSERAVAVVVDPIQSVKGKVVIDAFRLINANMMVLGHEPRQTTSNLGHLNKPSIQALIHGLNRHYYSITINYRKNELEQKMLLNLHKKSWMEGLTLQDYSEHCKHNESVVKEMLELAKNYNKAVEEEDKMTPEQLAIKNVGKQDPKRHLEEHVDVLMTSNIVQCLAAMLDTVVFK
# CSN deneddyl inh: blocks human CSN-mediated cullin deneddylation | Purified CSN, SCF-Nedd8-OG deneddylation, fluorescence polarization | AID 651999 | inhibition, % at 12.5 µM | 0.38% of 360,000 active | Q92905;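 active = pattern-corrected inhibition above about 35%, with an unprinted fluorescence ratio check between 0.5 and 1.5, limit read from the data, passing the limit was not always enough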;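 note: 0% = enzyme with substrate and 100% = substrate without enzyme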
#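 Detection – fluorescence polarization · System – HEK293T-derived human Csn5 enzyme · Controls – substrate-only high control, full reaction low control · Timing – 90 min, room temperature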
# SENP1 FRET inh: inhibitors of human SENP1 SUMO protease catalytic domain; inhibition, % at 10 µM; Q9P0U3; 0.21% of 360,000 active; AID 624204; recombinant SENP1 catalytic domain, CyPet-SUMO1-YPet FRET cleavage;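 active = inhibition at least 30% at 10 µM, raw YFP signal under a set limit, fluorescence ratio 0.5 to 1.5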;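 note: 0% = enzyme with DMSO and 100% = no enzyme wells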
# Target sequence (Q9P0U3 419-644 limits assumed): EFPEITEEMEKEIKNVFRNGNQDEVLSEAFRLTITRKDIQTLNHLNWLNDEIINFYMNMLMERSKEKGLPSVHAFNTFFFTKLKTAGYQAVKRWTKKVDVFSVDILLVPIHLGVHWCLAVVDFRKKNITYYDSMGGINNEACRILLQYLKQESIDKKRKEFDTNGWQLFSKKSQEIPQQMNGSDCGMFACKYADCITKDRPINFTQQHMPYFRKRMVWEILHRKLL
#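 system = hSENP1 catalytic domain, recombinant | reagent = SFCypet-SUMO1-SFYpet substrate at 25 nM | doses = one dose per compound, 10 µM, 0.5% DMSO | incubation = enzyme reaction for 50 min at room temperature, dark | measured by = FRET, CFP and YFP emission | controls = no-enzyme low, enzyme-DMSO high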
# TPT1 inhibitor: blocks Candida albicans tRNA 2'-phosphotransferase; recombinant caTPT1, FP RNA substrate dephosphorylation; inhibition, % at 5 µM; 0.81% of 300,000 active; AID 1962;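 active = inhibition above the mean of all tested compounds plus 3 SD, set per screening campaign, cut at about 24% in these data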;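 note: plate controls were DMSO alone for no effect and ferristatin control at 100 nM for full effect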
# * = called active by the depositor; x = not tested or not shown. This is a sample that favours compounds with a hit; in the whole collection about 1.6% have one here.
SMILES,HNF4A DNA FP,Rpn11 block,CSN deneddyl inh,SENP1 FRET inh,TPT1 inhibitor
CCOCC(=O)Nc1cc([N+](=O)[O-])ccc1OC,3,4,-18,3,-5
COc1ccc(-c2csc(COC(=O)C(C)(C)C)n2)cc1,22,21,105*,2,-1
Clc1ccccc1/C=N/NC1=Nc2cccc3cccc1c23,8,-3,6,-7,3
COc1cc(C(=O)N2CCC(NC(=O)C(Cc3ccc(C(C)C)cc3)NC(C)=O)CC2)cc(OC)c1OC (centres undefined),52*,7,0,-1,-4
CC(C)c1cccc(-c2ccc3c(c2)S(=O)(=O)c2cccc(C(=O)NCc4ccco4)c2C3=O)c1,-20,7,49*,9,x
COc1ccc(N(C(=O)c2ccncc2)S(=O)(=O)c2ccc(F)cc2)cc1,7,-2,85*,3,-3
Cc1cccc(C(=O)NC(=S)Nc2ccccc2C(=O)O)c1,8,-4,78*,-3,-3
Cc1c(C)n2c(SCC(=O)NCc3ccc4c(c3)OCO4)nnc2[nH]c1=O,0,0,52*,0,2
COc1ccc(C(=O)Nc2nc(-c3ccc([N+](=O)[O-])cc3)c(-c3ccc(OC)cc3)s2)cc1,21,61*,6,-25,2
O=C(NCCN1CCOCC1)/C(=C/c1ccc(Cl)cc1)NC(=O)c1ccccc1,4,-1,1,3,-1
Cc1cnc2nc(-c3ccccc3)ccc2c1,4,1,83*,-1,x
COc1cccc2cc(-c3nc(-c4cccs4)cs3)c(=O)oc12,40*,x,15,-20,1
COc1ccc(Cl)cc1NC(=O)CSc1nc2ccsc2c(=O)n1CC1CCC(C(=O)O)CC1 (centres undefined),5,3,1,0,2
Cc1[nH]c(=O)[nH]c(=O)c1CSCC(=O)OCC(=O)Nc1ccccn1,-5,-11,94*,-4,-1
CC1CC(=O)N(CCc2ccccc2)C(=O)C1,4,-3,1,2,x
CCn1c(SCC(=O)c2ccccc2)nnc1-c1cccnc1,36*,3,3,2,2
Cc1cccc(C)c1NC(=O)C1(C)CSCC(=O)N1Cc1ccco1 (centres undefined),40*,x,94*,-2,x
O=C(COc1ccccc1)NCC(c1ccco1)N1CCCCC1 (centres undefined),-1,1,-4,-1,4
CN1CCN(c2ccc(CNC(=O)c3ccc4c(c3)OCCO4)cc2)CC1,0,-2,36*,1,-6
CC(=O)N1CCc2cc(Br)cc(S(=O)(=O)NCCCN(C)Cc3ccccc3)c21,-2,0,3,3,0
Cc1ccc([C@@]2(OC(=O)c3ccccc3)C(=O)N(C(=O)OC(C)(C)C)c3ccccc32)cc1,-1,x,-1,1,x
Cc1ccc(C)n1-c1sc2c(c1C(=O)O)CCCC2,-42,22,39*,-4,6
COc1cc(/C=N/Nc2snc(SC)c2C#N)ccc1O,0,-3,-1,-51,1
Cn1c(N)c(C(=O)CSc2nnc(-c3c[nH]c4ccccc34)n2C2CC2)c(=O)[nH]c1=O,-2,-3,35*,-5,x
C#CCOCCOCCOCCNc1nc(N2CCN(C(=O)CCCCCCCCCCNC(=O)[C@H]([C@@H](C)CC)n3cc(CCCCCN)nn3)CC2)nc(N2CCN(C(=O)CCCCCCCCCCNC(=O)[C@@H]([C@H](C)O)n3cc(C)nn3)CC2)n1,15,45*,17,0,-6
SMILES,HNF4A DNA FP,Rpn11 block,CSN deneddyl inh,SENP1 FRET inh,TPT1 inhibitor
O=C(NNc1cc(N2CCCC2)nc(N2CCCC2)n1)c1ccc([N+](=O)[O-])cc1,3,-2,41*,-14,5
NC(=O)c1ccc(NC(=O)c2ccc3c(c2)CCN3S(=O)(=O)c2ccccc2)cc1,0,-2,-2,1,-1
COC(=O)c1ccc(-n2c(C)cc(-c3csc(NC(=O)c4ccc(S(=O)(=O)N(C)C)cc4)n3)c2C)cc1,3,17,14,6,5
C#Cc1ccc(NC(=O)C2(C)CCN2C(=O)Cc2ccc(C(C)C)cc2)cc1 (centres undefined),1,5,4,0,x
CC(C)NC(=O)c1ccc(-c2ccc(F)c(F)c2)c2ccoc12,4,6,2,-2,x
Cc1ccc(S(=O)(=O)N2[C@@H](c3ccc(Cl)cc3)C(C(=O)OC(C)(C)C)=CC[C@H]2c2ccc(Cl)c(Cl)c2)cc1,-4,6,144*,0,x
COC(=O)c1c(NC(=O)c2ccco2)sc2c1CCC2,64*,10,-3,-2,4
CCc1cc(=O)oc2cc3occ(-c4ccc(OC)c(F)c4)c3cc12,30,36,37*,-5,-1
Cc1ccc2oc(=O)c3cc(C(=O)NCCN4CCN(C)CC4)sc3c2c1,4,8,1,0,-4
Cc1[nH]c2ccc(C(=O)N3CCN(c4ccccn4)CC3)cc2c1C,103*,18,-4,-1,-2
COc1ccc(C2CC(c3cccs3)=NN2S(=O)(=O)c2ccc(C)cc2)cc1 (centres undefined),1,8,5,2,3
O=C(N/N=C/c1sc(N2CCOCC2)nc1-c1ccccc1)c1ccccc1F,x,x,x,x,-2
Cc1cc(N2CCN(C)CC2)nc2ccc(NC(=O)CCC(=O)NCCc3ccc(Cl)cc3)cc12,3,4,3,-1,x
CCOc1ccc(CCNC(=O)c2ccc3c(=O)[nH]c4c(C(=O)NC(C)C)sc(=S)n4c3c2)cc1,2,-3,3,48*,0
CN(C)c1ccc([C@@H]2[C@@H]([N+](=O)[O-])[C@H]3C=Cc4ccccc4N3[C@H]2C(=O)c2ccc(Cl)cc2)cc1,30,69*,24,-25,82*
O=C(Nc1ncccn1)c1ccc([N+](=O)[O-])o1,78*,x,64*,-28,6
Nc1cc2c3c(cccc3c1)C(=O)N(CCN1CCCC1)C2=O,-32,-54,-5,38,-54
N#CNc1nc(O)cc(=O)[nH]1,1,5,3,29*,1
O=C(NCc1ccccc1)C(c1ccccc1F)n1c(=O)c(-c2ccco2)nc2ccccc21 (centres undefined),36,x,17,-33,x
O=[N+]([O-])c1ccc(N2CCOCC2)cc1N1CCCCC1,9,7,4,-1,-2
COc1cccc(-c2cccc3c2NC(=O)C3(C)Cc2cccc(F)c2)c1 (centres undefined),2,-5,0,-2,x
CCCCN(C=O)c1c(CC)nc2ccc(C(=O)N3CCCCC3)cn12,5,0,6,-8,x
CCC(C)N(C(=O)COc1ccc(NC(C)=O)cc1)C1CCS(=O)(=O)C1 (centres undefined),2,-2,2,1,1
CC(C)(C)OC(=O)NCc1ccc(NC(=O)c2nc[nH]c2C(=O)NCCCCCCNC(=O)c2[nH]cnc2C(=O)Nc2ccc(CNC(=O)OC(C)(C)C)cc2)cc1,46*,7,17,1,x
O=C(Nc1ccc(N2CCOCC2)cc1)c1ccc(Cl)c(S(=O)(=O)N2CCCCC2)c1,1,-5,-1,1,x
CCN(CC)CCCN(C(=O)c1ccc(Br)cc1)c1nc(-c2ccc(OC)cc2)cs1,3,-22,-4,3,-1
